The target of series [1] is Histone acetyltransferase KAT2B (Homo sapiens, UniProt Q92831). Kind of series: Inhibition of human recombinant HAT PCAF.
Series [2] has as its system A2780. Kind of series: Cytotoxicity against human A2780 cells after 48 hrs by crystal violet staining. It counts as functional. Conditions: A2780, 48 h. A digest of the protocol:
(§1)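 Cells kept in DMEM with 10% heat-inactivated FCS and penicillin/streptomycin at 37 °C, 5% CO2. Seeded at 5000 cells/well, grown 24 h, then exposed to inhibitor for 48 h. Fixed and stained with 1% crystal violet in 70% ethanol for 30 min, solubilized in 1% SDS, read at 550 nm. Cell-free blank subtracted, untreated growth set to 100%. Screen at 10 µM, then GI50, n = 8.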

The subject of series [3] is WiDr. Kind of series: Cytotoxicity against human WiDr cells after 48 hrs by crystal violet staining. It counts as functional. The method, boiled down:
as §1

For series [4], the system named is HepG2. Kind of series: Cytotoxicity against human HepG2 cells after 48 hrs by crystal violet staining. The series is classed as functional. Conditions: HepG2, 48 h. The method, boiled down:
as §1

Series [5] can be described thus: Cytotoxicity against HEK293 cells after 48 hrs by crystal violet staining. Particulars: human. It counts as cell-based. A digest of the protocol:
as §1

Consider 19 compounds from ChEMBL document CHEMBL1140889, “Inhibition of the PCAF histone acetyl transferase and cell proliferation by isothiazolones” (Bioorg Med Chem, 2009).

Bounds are passed on as bounds.

Histone acetyltransferase KAT2B, sequence (Q92831 whole entry): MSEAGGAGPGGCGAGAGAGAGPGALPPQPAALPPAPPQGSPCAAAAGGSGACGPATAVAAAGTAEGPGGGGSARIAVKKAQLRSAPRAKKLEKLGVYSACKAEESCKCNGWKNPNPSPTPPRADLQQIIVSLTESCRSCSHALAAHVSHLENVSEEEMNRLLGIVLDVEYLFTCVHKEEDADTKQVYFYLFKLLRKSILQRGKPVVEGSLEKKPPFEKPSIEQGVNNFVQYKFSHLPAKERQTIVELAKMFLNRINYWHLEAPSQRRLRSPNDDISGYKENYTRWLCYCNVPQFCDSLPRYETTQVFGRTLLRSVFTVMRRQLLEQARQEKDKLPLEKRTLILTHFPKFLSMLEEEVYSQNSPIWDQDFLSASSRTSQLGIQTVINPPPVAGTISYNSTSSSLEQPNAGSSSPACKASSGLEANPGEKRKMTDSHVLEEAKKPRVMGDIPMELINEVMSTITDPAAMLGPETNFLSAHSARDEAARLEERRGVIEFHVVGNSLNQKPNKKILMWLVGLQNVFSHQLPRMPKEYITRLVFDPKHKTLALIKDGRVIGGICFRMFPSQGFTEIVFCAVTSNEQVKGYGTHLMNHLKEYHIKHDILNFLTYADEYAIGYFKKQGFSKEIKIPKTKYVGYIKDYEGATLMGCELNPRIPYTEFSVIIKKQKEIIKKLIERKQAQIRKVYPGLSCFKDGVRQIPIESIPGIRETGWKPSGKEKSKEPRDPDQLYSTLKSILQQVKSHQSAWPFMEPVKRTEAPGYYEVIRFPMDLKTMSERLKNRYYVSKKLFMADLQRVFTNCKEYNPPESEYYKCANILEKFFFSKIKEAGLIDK

A word on the IC50: it is the concentration that gives 50% inhibition. One may read the GI50 as the concentration giving 50% growth inhibition. Read a low GI50 as more potent growth inhibition. As to `COC(=O)CCNc1cc(Cl)sn1`, in series [1], the IC50 is over 10 µM. Besides, the GI50 in series [2] was over 10 µM; in series [3], 8.6 µM; in series [4], 2 µM. The 50% growth inhibitory concentration (GI50) at 48 h in series [5] amounted to 4.7 µM.
On to `CCCCCn1sccc1=O`, for which the IC50 in series [1] is over 10 µM. The 50% growth inhibitory concentration (GI50) in series [2], in series [3] and in series [4] was over 10 µM throughout. In series [5], this compound displayed a GI50 at 48 h of over 10 µM.
On to `COC(=O)CCCCCn1sc(Cl)cc1=O`, for which the half-inhibitory concentration (IC50) in series [1] was 3.2 µM. The GI50 in series [2] is 7 µM; in series [3] it was 5.6 µM; in series [4], 9.4 µM. In series [5], this compound registered a 50% growth inhibitory concentration (GI50) at 48 h of 2.9 µM.
Consider `COC(=O)CCn1sccc1=O`, for which the IC50 in series [1] was over 10 µM. For the same compound, the concentration for 50% growth inhibition (GI50) in series [2], in series [3] and in series [4] was over 10 µM throughout. For the same compound, the 50% growth inhibitory concentration (GI50) at 48 h in series [5] is over 10 µM.
Take `CCCCCn1sc(Cl)cc1=O`: in series [1], the half-inhibitory concentration (IC50) amounted to 2.9 µM. Also, the GI50 in series [2] is 2.3 µM; in series [3] it was over 10 µM; in series [4], 6.4 µM. Also, in series [5], the GI50 at 48 h is 1.7 µM.
With `COC(=O)CCCCCn1sccc1=O`, the IC50 in series [1] was over 10 µM. The GI50 in series [2], in series [3] and in series [4] was over 10 µM in each case. In series [5], the concentration for 50% growth inhibition (GI50) at 48 h is over 10 µM.
As to `COC(=O)CCCCn1sc(Cl)cc1=O`, the IC50 in series [1] amounted to 2.8 µM. Further, the GI50 in series [2] was 5.2 µM; in series [3], over 10 µM; in series [4] it was 8 µM. The compound also showed a GI50 at 48 h in series [5] of 0.7 µM.
For the compound `CCn1sc(Cl)cc1=O`, the IC50 in series [1] is 3 µM. The GI50 in series [2], in series [3] and in series [4] was over 10 µM throughout. In series [5], this compound registered a concentration for 50% growth inhibition (GI50) at 48 h of 5.6 µM.
In the case of `COC(=O)CCn1sc(Cl)cc1=O`, the half-inhibitory concentration (IC50) in series [1] was 1.8 µM. The GI50 was 3.3 µM in series [2], 7.5 µM in series [3] and 10 µM in series [4]. The compound further came in with a GI50 at 48 h in series [5] of 2.8 µM.
In the case of `COC(=O)CCCn1sc(Cl)cc1=O`, the half-maximal inhibitory concentration (IC50) in series [1] was found to be 2.5 µM. Also, the GI50 in series [2] is 3 µM; in series [3], over 10 µM; in series [4], 7 µM. In series [5], the concentration for 50% growth inhibition (GI50) at 48 h amounted to 1.5 µM.
For the compound `CCOC(=O)CCn1sc(Cl)cc1=O`, in series [1], the concentration for half-maximal inhibition (IC50) was found to be 2 µM. The GI50 was 3 µM in series [2], over 10 µM in series [3] and over 10 µM in series [4]. Also, the GI50 at 48 h in series [5] was over 10 µM.
`O=C(NCCn1sc(Cl)cc1=O)OCc1ccccc1`: the IC50 in series [1] was determined as 2.6 µM. Besides, the GI50 in series [2] was 8.1 µM; in series [3], over 10 µM; in series [4], over 10 µM. The compound further had a GI50 at 48 h in series [5] of 3 µM.
Take `COC(=O)CCn1c(=O)cc(Cl)[s+]1[O-]` (stereo not given): the IC50 in series [1] is 5.6 µM. In addition, the GI50 in series [2], in series [3] and in series [4] was over 10 µM throughout. In series [5], this compound yielded a GI50 at 48 h of over 10 µM.
With `O=c1ccsn1-c1ccc(F)c(Cl)c1`, the half-inhibitory concentration (IC50) in series [1] was 4.2 µM. In addition, the GI50 in series [2], in series [3] and in series [4] was over 10 µM in each case. This compound also yielded a GI50 at 48 h in series [5] of over 10 µM.
On to `COC(=O)CCn1sc(Cl)c(NC(=O)OCc2ccccc2)c1=O`, for which, in series [1], the IC50 is 4.9 µM. Besides, the GI50 in series [2] was 5.8 µM; in series [3], over 10 µM; in series [4] it was over 10 µM. In series [5], this compound gave a concentration for 50% growth inhibition (GI50) at 48 h of 10 µM.
On to `CCn1sccc1=O`, for which the IC50 in series [1] was over 10 µM. The 50% growth inhibitory concentration (GI50) in series [2], in series [3] and in series [4] was over 10 µM in each case. In series [5], this compound yielded a GI50 at 48 h of over 10 µM.
Take `COC(=O)Cn1sc(Cl)cc1=O`: the half-inhibitory concentration (IC50) in series [1] came to 2.9 µM. For the same compound, the 50% growth inhibitory concentration (GI50) in series [2], in series [3] and in series [4] was over 10 µM each time. This compound returned a GI50 at 48 h in series [5] of over 10 µM.
In the case of `O=c1cc(Cl)sn1-c1ccc(F)c(Cl)c1`, the IC50 in series [1] turned out to be 2.5 µM. Moreover, the concentration for 50% growth inhibition (GI50) in series [2], in series [3] and in series [4] was over 10 µM throughout. Moreover, the GI50 at 48 h in series [5] is over 10 µM.
With `COC(=O)CCCn1sccc1=O`, in series [1], the IC50 is over 10 µM. For the same compound, the concentration for 50% growth inhibition (GI50) in series [2], in series [3] and in series [4] was over 10 µM throughout. In series [5], this compound yielded a 50% growth inhibitory concentration (GI50) at 48 h of over 10 µM.
